Common to all, as to assay type: functional
For assay [1], the system named is Candida albicans. Kind of assay: Antifungal activity against Candida albicans ATCC 44859 after 48 hrs by microdilution method. As to conditions: for MIC80: ATCC 44859, 48 h. In outline: (§1)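 Yeasts held on Sabouraud dextrose agar. MIC by NCCLS M27-A broth microdilution in RPMI 1640 with L-glutamine, buffered with 0.165 M MOPS to pH 7.0. Compounds in DMSO (≤2% final), twofold dilutions 500–0.48. Final inoculum 5 × 10³ ± 0.2 cfu mL⁻¹. Incubated at 35 °C; absorbance at 540 nm read at 24 and 48 h. MIC is 80% growth inhibition versus control; run twice in duplicate.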
Background: Dilution methods test growth across graded concentrations, often in twofold steps.

For assay [2], the system named is Candida albicans. Kind of assay: Antifungal activity against Candida albicans ATCC 90028 after 24 hrs by microdilution method. As to conditions: for MIC80: ATCC 90028, 24 h. In outline:
as §1

In assay [3] the test system is Candida albicans. As to the kind of experiment: Antifungal activity against Candida albicans ATCC 90028 after 48 hrs by microdilution method. As to conditions: for MIC80: ATCC 90028, 48 h. An outline of the steps: as §1
Assay [4] relates to Candida parapsilosis. As to the kind of experiment: Antifungal activity against Candida parapsilosis ATCC 22019 after 24 hrs by microdilution method. As to conditions: for MIC80: Lodderomyces parapsilosis, ATCC 22019, 24 h. In outline:
as §1

Assay [5] relates to Candida parapsilosis. As to the kind of experiment: Antifungal activity against Candida parapsilosis ATCC 22019 after 48 hrs by microdilution method. As to conditions: for MIC80: Lodderomyces parapsilosis, ATCC 22019, 48 h. An outline of the steps:
as §1

Assay [6] concerns Pichia kudriavzevii. As to the kind of experiment: Antifungal activity against Candida krusei ATCC 6258 after 24 hrs by microdilution method. As to conditions: for MIC80: ATCC 6258, 24 h. An outline of the steps: as §1
Assay [7] concerns Pichia kudriavzevii. Kind of assay: Antifungal activity against Candida krusei ATCC 6258 after 48 hrs by microdilution method. As to conditions: for MIC80: ATCC 6258, 48 h. In outline: as §1
Assay [8] has as its system Pichia kudriavzevii. Kind of assay: Antifungal activity against Candida krusei E28 after 24 hrs by microdilution method. Conditions: for MIC80: E28, 24 h. In outline:
as §1

The test system of assay [9] is Pichia kudriavzevii. As to the kind of experiment: Antifungal activity against Candida krusei E28 after 48 hrs by microdilution method. Conditions: for MIC80: E28, 48 h. An outline of the steps: as §1
Assay [10] concerns Candida tropicalis. As to the kind of experiment: Antifungal activity against Candida tropicalis 156 after 24 hrs by microdilution method. As to conditions: for MIC80: Candida tropicalis, 156, 24 h. An outline of the steps:
as §1

For assay [11], the system named is Candida tropicalis. As to the kind of experiment: Antifungal activity against Candida tropicalis 156 after 48 hrs by microdilution method. Conditions: for MIC80: Candida tropicalis, 156, 48 h. An outline of the steps: as §1
In assay [12] the test system is Nakaseomyces glabratus. As to the kind of experiment: Antifungal activity against Candida glabrata 20/I after 24 hrs by microdilution method. An outline of the steps: as §1
Assay [13] concerns Nakaseomyces glabratus. Kind of assay: Antifungal activity against Candida glabrata 20/I after 48 hrs by microdilution method. An outline of the steps:
as §1

Assay [14] deals with Clavispora lusitaniae. Kind of assay: Antifungal activity against Candida lusitaniae 2446/I after 24 hrs by microdilution method. An outline of the steps: as §1
In assay [15] the test system is Clavispora lusitaniae. Kind of assay: Antifungal activity against Candida lusitaniae 2446/I after 48 hrs by microdilution method. An outline of the steps: as §1
The test system of assay [16] is Trichosporon beigelii. As to the kind of experiment: Antifungal activity against Trichosporon beigelii 1188 after 24 hrs by microdilution method. Conditions: for MIC80: Trichosporon beigelii, 1188, 24 h. In outline:
as §1

The subject of assay [17] is Trichosporon beigelii. As to the kind of experiment: Antifungal activity against Trichosporon beigelii 1188 after 48 hrs by microdilution method. As to conditions: for MIC80: Trichosporon beigelii, 1188, 48 h. An outline of the steps:
as §1

The test system of assay [18] is Aspergillus fumigatus. As to the kind of experiment: Antifungal activity against Aspergillus fumigatus 231 after 24 hrs by microdilution method. As to conditions: for MIC80: Aspergillus fumigatus, 231, 24 h. In outline:
(§2)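 Filamentous strains held on Sabouraud dextrose agar. NCCLS M27-A broth microdilution in RPMI 1640 with L-glutamine and 0.165 M MOPS, pH 7.0. DMSO diluent ≤2% final; twofold dilutions 500–0.48. Inoculum 5 × 10³ ± 0.2 cfu mL⁻¹ final.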

The subject of assay [19] is Aspergillus fumigatus. As to the kind of experiment: Antifungal activity against Aspergillus fumigatus 231 after 48 hrs by microdilution method. As to conditions: for MIC80: Aspergillus fumigatus, 231, 48 h. In outline:
as §2

For assay [20], the system named is Lichtheimia corymbifera. As to the kind of experiment: Antifungal activity against Absidia corymbifera 272 after 24 hrs by microdilution method. As to conditions: for MIC80: Lichtheimia corymbifera, 272, 24 h. In outline:
as §2

The subject of assay [21] is Lichtheimia corymbifera. As to the kind of experiment: Antifungal activity against Absidia corymbifera 272 after 48 hrs by microdilution method. As to conditions: for MIC80: Lichtheimia corymbifera, 272, 48 h. In outline:
as §2

Assay [22] has as its system Trichophyton mentagrophytes. Kind of assay: Antifungal activity against Trichophyton mentagrophytes 445 after 72 hrs by microdilution method. Conditions: for MIC80: Trichophyton mentagrophytes, 445, 72 h. In outline:
(§3)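 Dermatophyte held on Sabouraud dextrose agar. M27-A microdilution in MOPS-buffered (0.165 M, pH 7.0) RPMI 1640 with L-glutamine. DMSO ≤2% final; twofold dilutions 500–0.48. Inoculum 5 × 10³ ± 0.2 cfu mL⁻¹ final. Incubated at 35 °C; MIC read visually at 72 and 120 h as 80% inhibition of control growth; determined twice in duplicate.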

Assay [23] relates to Trichophyton mentagrophytes. Kind of assay: Antifungal activity against Trichophyton mentagrophytes 445 after 120 hrs by microdilution method. Conditions: for MIC80: Trichophyton mentagrophytes, 445, 120 h. An outline of the steps:
as §3

For assay [24], the system named is Candida albicans. Kind of assay: Antifungal activity against Candida albicans ATCC 44859 after 24 hrs by microdilution method. As to conditions: for MIC80: ATCC 44859, 24 h. An outline of the steps:
as §1

In brackets after ≈: the same amount, converted by molar mass. Activity calls are given as the source filed them. The rule behind the calls is not given here. Some results are limits rather than exact numbers.

This passage reports MIC80 and Activity results from ChEMBL document CHEMBL1157589, “Antifungal 3,5-disubstituted furanones: From 5-acyloxymethyl to 5-alkylidene derivatives” (Bioorg Med Chem, 2010).

With `CC(=O)OCC/C=C1/C=C(c2ccc(Br)cc2)C(=O)O1`, the MIC80 (in general, an inhibitory concentration at the 80% level, which refers to growth in some studies and to a panel of isolates in others) was 500 µM (≈ 169 µg/mL) against Candida albicans [1]; over 500 µM against Candida albicans [2]; over 500 µM in the assay on Candida albicans [3]; 250 µM (≈ 84.3 µg/mL) with Candida parapsilosis [4]; over 500 µM against Candida parapsilosis [5]; 500 µM (≈ 169 µg/mL) against Pichia kudriavzevii [6]. The MIC80 against Pichia kudriavzevii [7] was over 500 µM; against Pichia kudriavzevii [8] it was 500 µM (≈ 169 µg/mL); with Pichia kudriavzevii [9], over 500 µM; in the assay on Candida tropicalis [10], over 500 µM; against Candida tropicalis [11], over 500 µM; in the assay with Nakaseomyces glabratus [12], 250 µM (≈ 84.3 µg/mL). Further, the MIC80 in the assay with Nakaseomyces glabratus [13], with Clavispora lusitaniae [14], in the assay on Clavispora lusitaniae [15], against Trichosporon beigelii [16], against Trichosporon beigelii [17] and with Aspergillus fumigatus [18] was over 500 µM in each case. In addition, the MIC80 was over 500 µM with Aspergillus fumigatus [19]; 250 µM (≈ 84.3 µg/mL) in the assay on Lichtheimia corymbifera [20]; 250 µM (≈ 84.3 µg/mL) against Lichtheimia corymbifera [21]; 15.6 µM (≈ 5.27 µg/mL) in assay [22]; 15.6 µM (≈ 5.27 µg/mL) in [23]; 15.6 µM (≈ 5.27 µg/mL) in the assay with Candida albicans [24].

As to `COc1ccc(OCC2C=C(c3ccc(Br)cc3)C(=O)O2)cc1` (stereo not drawn), the MIC80 against Candida albicans [1] was found to be 1.95 µM (≈ 0.732 µg/mL); in the assay on Candida albicans [2], 1.95 µM (≈ 0.732 µg/mL); against Candida albicans [3] it was 7.81 µM (≈ 2.93 µg/mL); with Candida parapsilosis [4] it was 7.81 µM (≈ 2.93 µg/mL); against Candida parapsilosis [5] it was 15.6 µM (≈ 5.86 µg/mL); in the assay on Pichia kudriavzevii [6], 7.81 µM (≈ 2.93 µg/mL). The MIC80 against Pichia kudriavzevii [7] came out at 15.6 µM (≈ 5.86 µg/mL); against Pichia kudriavzevii [8], 7.81 µM (≈ 2.93 µg/mL); in the assay with Pichia kudriavzevii [9], 15.6 µM (≈ 5.86 µg/mL); in the assay with Candida tropicalis [10] it was 7.81 µM (≈ 2.93 µg/mL); in the assay with Candida tropicalis [11] it was 7.81 µM (≈ 2.93 µg/mL); in the assay with Nakaseomyces glabratus [12], 0.97 µM (≈ 0.364 µg/mL). In addition, the MIC80 with Nakaseomyces glabratus [13] was 1.95 µM (≈ 0.732 µg/mL); in the assay with Clavispora lusitaniae [14], 3.9 µM (≈ 1.46 µg/mL); with Clavispora lusitaniae [15] it was 7.81 µM (≈ 2.93 µg/mL); with Trichosporon beigelii [16], 7.81 µM (≈ 2.93 µg/mL); in the assay on Trichosporon beigelii [17], 15.6 µM (≈ 5.86 µg/mL); in the assay with Aspergillus fumigatus [18], 3.9 µM (≈ 1.46 µg/mL). The MIC80 is 7.81 µM (≈ 2.93 µg/mL) with Aspergillus fumigatus [19]; 31.2 µM (≈ 11.7 µg/mL) in the assay with Lichtheimia corymbifera [20]; 62.5 µM (≈ 23.5 µg/mL) in the assay with Lichtheimia corymbifera [21]; 1.95 µM (≈ 0.732 µg/mL) in [22]; 1.95 µM (≈ 0.732 µg/mL) in assay [23]; 0.97 µM (≈ 0.364 µg/mL) with Candida albicans [24].

In the case of `OC(Cn1cncn1)(Cn1cncn1)c1ccc(F)cc1F` [FLUCONAZOLE], the MIC80 against Candida albicans [1] was 2 µM (≈ 0.613 µg/mL); against Candida albicans [2], 0.8 µM (≈ 0.245 µg/mL); in the assay with Candida albicans [3] it was 3.3 µM (≈ 1.01 µg/mL); in the assay with Candida parapsilosis [4], 6.5 µM (≈ 1.99 µg/mL); with Candida parapsilosis [5], 13 µM (≈ 3.98 µg/mL); in the assay with Pichia kudriavzevii [6] it was over 50 µM. Also, the MIC80 against Pichia kudriavzevii [7] was over 50 µM; against Pichia kudriavzevii [8] it was over 50 µM; in the assay on Pichia kudriavzevii [9] it was over 50 µM; against Candida tropicalis [10], 3 µM (≈ 0.919 µg/mL); in the assay on Candida tropicalis [11] it was 5 µM (≈ 1.53 µg/mL); in the assay with Nakaseomyces glabratus [12], 22 µM (≈ 6.74 µg/mL). In addition, the MIC80 against Nakaseomyces glabratus [13] was over 50 µM; against Clavispora lusitaniae [14], 3.3 µM (≈ 1.01 µg/mL); in the assay with Clavispora lusitaniae [15], 3.3 µM (≈ 1.01 µg/mL); against Trichosporon beigelii [16] it was 4 µM (≈ 1.23 µg/mL); against Trichosporon beigelii [17], 9 µM (≈ 2.76 µg/mL); against Aspergillus fumigatus [18], over 50 µM. In addition, the MIC80 was over 50 µM in the assay on Aspergillus fumigatus [19]; over 50 µM in the assay with Lichtheimia corymbifera [20]; over 50 µM with Lichtheimia corymbifera [21]; 17 µM (≈ 5.21 µg/mL) in assay [22]; 1 µM (≈ 0.306 µg/mL) in the assay with Candida albicans [24].

In the case of `O=C1CCC=C1c1ccc(Cl)c(Cl)c1`, the outcome with Candida albicans [1], in the assay on Candida albicans [2], with Candida albicans [3], with Candida parapsilosis [4], in the assay on Candida parapsilosis [5] and in the assay with Pichia kudriavzevii [6] was inactive. Moreover, the result with Pichia kudriavzevii [7], with Pichia kudriavzevii [8], with Pichia kudriavzevii [9], with Candida tropicalis [10], in the assay with Candida tropicalis [11] and in the assay with Clavispora lusitaniae [14] was inactive. Besides, the outcome with Clavispora lusitaniae [15], in the assay on Trichosporon beigelii [16], in the assay on Trichosporon beigelii [17], in the assay with Aspergillus fumigatus [18], in the assay with Aspergillus fumigatus [19] and in the assay with Lichtheimia corymbifera [20] was inactive. The result (with Lichtheimia corymbifera [21]; in assay [22]; in assay [23]; in the assay on Candida albicans [24]) was inactive.
